Experimental data as given in ChEMBL document CHEMBL1133507, “Novel bronchodilators: synthesis, transamination reactions, and pharmacology of a series of pyrazino[2,3-c][1,2,6]thiadiazine 2, 2-dioxides” (2000).
In brackets after ≈: the same amount, converted by molar mass. Activity calls are given as the source filed them. No cut-off for these calls is given here.

Columns and labels:
Assay type in all cases: functional
Cavia porcellus [1] = species: Cavia porcellus; assay: Bronchodilatory activity in vitro by tracheal tone inhibition at 30 ug/mL in guinea pig tracheal muscle.; details: Muscle tissue
Summary of the method: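 In vitro tracheal relaxation. Percent inhibition was recorded with 30 µg/mL test compound, each concentration assayed in duplicate. Inhibition above 50% was taken as pharmacologically significant.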

Cavia porcellus [2] = species: Cavia porcellus; assay: Tracheal relaxing activity expressed as minimum inhibitory concentration required to obtain a inhibitory response by more than 50%
Summary of the method: (§1)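 Tracheal relaxation was tested over several concentrations, each in duplicate. The value is the lowest concentration (µg/mL) giving more than 50% inhibition of the response.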

Cavia porcellus [3] = species: Cavia porcellus; assay: Tracheal relaxing activity expressed as minimum inhibitory concentration required to obtain a inhibitory response by more than 50%; NA denotes no activity at 30 ug/mL.; summary of the method: as §1

| SMILES | MIC (Cavia porcellus [2]) [µg/mL] | MIC (Cavia porcellus [3]) | inhibition at 30 µg/mL (Cavia porcellus [1]) [%] |
| --- | --- | --- | --- |
| CN1c2nc3c(nc2C(N)=NS1(=O)=O)CCCCC3 | 10 (≈ 35.5 µM) | – | 88 |
| CCc1nc2c(nc1C)C(NC)=NS(=O)(=O)N2CC | 30 (≈ 106 µM) | – | 75 |
| CCOC(=O)CN1c2ncc(C)nc2C(N)=NS1(=O)=O | – | inactive | 20 |
| CCN1c2nc(-c3ccccc3)cnc2C(N)=NS1(=O)=O | 3 (≈ 9.89 µM) | – | 95 |
| CCc1nc2c(nc1C)C(NCCN(C)C)=NS(=O)(=O)N2CC | – | inactive | 34 |
| CN1c2nc(-c3ccccc3)cnc2C(NN)=NS1(=O)=O | 10 (≈ 32.9 µM) | – | 81 |
| CCN1c2ncc(C)nc2C(NCc2ccccc2)=NS1(=O)=O | – | inactive | 27 |
| CCN1c2ncc(-c3ccccc3)nc2C(N)=NS1(=O)=O | – | inactive | 20 |
| CCN1c2nc(-c3ccccc3)cnc2C(NCc2ccccc2)=NS1(=O)=O | – | inactive | 20 |
| CCN1c2nc(-c3ccccc3)c(-c3ccccc3)nc2C(N)=NS1(=O)=O | – | inactive | 24 |
| Cc1nc2c(nc1C)N(C)S(=O)(=O)N=C2NCc1ccccn1 | – | inactive | 31 |
| Cc1nc2c(nc1-c1ccccc1)C(N1CCCC1)=NS(=O)(=O)N2C | – | inactive | 10 |
| CCOC(=O)CN1c2nc(-c3ccccc3)cnc2C(N)=NS1(=O)=O | 10 (≈ 27.7 µM) | – | 72 |
| CN1c2ncc(-c3ccccc3)nc2C(N)=NS1(=O)=O | 30 (≈ 104 µM) | – | 56 |
| CN1c2nc(-c3ccccc3)c(Cl)nc2C(N)=NS1(=O)=O | 30 (≈ 92.7 µM) | – | 86 |
| CCNC1=NS(=O)(=O)N(CC)c2ncc(C)nc21 | 30 (≈ 111 µM) | – | 63 |
| CN1c2nc(-c3ccccc3)cnc2C(NCCN)=NS1(=O)=O | – | inactive | 6 |
| CCc1nc2c(nc1C)C(NCCO)=NS(=O)(=O)N2CC | – | inactive | 41 |
| CN1c2nccnc2C(N)=NS1(=O)=O | – | inactive | 22 |
| CCN1c2nc(C)c(C)nc2C(N)=NS1(=O)=O | – | – | 33 |
| Cc1cnc2c(n1)C(N)=NS(=O)(=O)N2C | – | inactive | 45 |
| Cn1c(=O)c2nc[nH]c2n(C)c1=O.O [THEOPHYLLINE] | 30 | – | 60 |
| CCNC1=NS(=O)(=O)N(CC)c2ncc(-c3ccccc3)nc21 | 10 (≈ 30.2 µM) | – | 74 |

Further lines, with some results ahead:

| MIC (Cavia porcellus [2]) [µg/mL] | MIC (Cavia porcellus [3]) | SMILES | inhibition at 30 µg/mL (Cavia porcellus [1]) [%] |
| --- | --- | --- | --- |
| 10 (≈ 35.3 µM) | – | CCCCc1nc2c(nc1C)C(N)=NS(=O)(=O)N2C | 64 |
| 30 (≈ 118 µM) | – | CCc1cnc2c(n1)N(CC)S(=O)(=O)N=C2N | 80 |
| 30 (≈ 111 µM) | – | CCCN1c2nc(C)c(C)nc2C(N)=NS1(=O)=O | 58 |
| – | inactive | CCN1c2nc(C)cnc2C(N)=NS1(=O)=O | 42 |
| 3 (≈ 12.4 µM) | – | Cc1nc2c(nc1C)N(C)S(=O)(=O)N=C2N | 92 |
| 30 (≈ 106 µM) | – | CCN1c2nc(C(C)C)c(C)nc2C(N)=NS1(=O)=O | 55 |
| 30 (≈ 106 µM) | – | CCN1c2ncc(C(C)(C)C)nc2C(N)=NS1(=O)=O | 86 |
| – | inactive | Cc1nc2c(nc1C)N(CC(=O)O)S(=O)(=O)N=C2N | 13 |
| – | inactive | CCc1nc2c(nc1CC)N(CC)S(=O)(=O)N=C2N | 0 |
| 3 (≈ 9.45 µM) | – | CCN1c2nc(-c3ccccc3)c(C)nc2C(N)=NS1(=O)=O | 100 |
| 10 (≈ 37.1 µM) | – | CCCc1cnc2c(n1)C(N)=NS(=O)(=O)N2CC | 90 |
| 30 (≈ 106 µM) | – | CCc1nc2c(nc1C)C(NN)=NS(=O)(=O)N2CC | 72 |
| – | inactive | CCOC(=O)CN1c2nc(C)c(C)nc2C(N)=NS1(=O)=O | 15 |
| 10 (≈ 37.1 µM) | – | CCc1nc2c(nc1C)N(CC)S(=O)(=O)N=C2N | 95 |
| 30 (≈ 78.5 µM) | – | CCN1c2nc(-c3ccccc3)c(Br)nc2C(N)=NS1(=O)=O | 63 |
| 3 (≈ 11.8 µM) | – | CCc1nc2c(nc1C)C(N)=NS(=O)(=O)N2C | 95 |
| 10 (≈ 31.2 µM) | – | CCN1c2nc(C)c(Br)nc2C(N)=NS1(=O)=O | 88 |
| – | inactive | CCc1nc2c(nc1C)C(N)=NS(=O)(=O)N2CC | 0 |
| 30 (≈ 106 µM) | – | CCCN1c2nc(CC)c(C)nc2C(N)=NS1(=O)=O | 51 |
| – | inactive | CCCc1nc2c(nc1C)C(N)=NS(=O)(=O)N2CC | 34 |
| 30 (≈ 124 µM) | – | CCN1c2ncc(C)nc2C(N)=NS1(=O)=O | 67 |
| – | inactive | CCN1c2nc(C(C)C)c(C(C)C)nc2C(N)=NS1(=O)=O | 0 |
| 30 (≈ 94.5 µM) | – | CCN1c2nc(C)c(-c3ccccc3)nc2C(N)=NS1(=O)=O | 93 |
| 30 (≈ 111 µM) | – | CCN1c2ncc(C(C)C)nc2C(N)=NS1(=O)=O | 57 |
| 30 (≈ 111 µM) | – | Cc1nc2c(nc1C)N(CCO)S(=O)(=O)N=C2N | 59 |
| 10 (≈ 39.2 µM) | – | CCc1cnc2c(n1)C(N)=NS(=O)(=O)N2CC | 72 |
| 10 (≈ 35.5 µM) | – | CCN1c2nc3c(nc2C(N)=NS1(=O)=O)CCCC3 | 82 |
| – | inactive | CCN1c2nccnc2C(N)=NS1(=O)=O | 13 |
